The sample as a whole holds a higher share of hits than the screen did.
PfGluPho inh = PfG6PD enzyme inhibitors, primary screen, biochemical, fluorescence intensity, uHTS; PfGluPho enzyme, NADPH resazurin-diaphorase fluorescence; inhibition, % at 20 µM; 350,000 tested, 0.78% active; AID 504690, 2011;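 active = inhibition reaching at least a set limit at 20 µM in the primary screen, cut at about 59% in these data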
DTT redox prof = compounds producing H2O2 with reducing agent – biochemical, NIH compound library profiling, artefact control for MLSCN library redox annotation, primary screen; activation, % at 10 µM; 200,000 tested, 0.03% active; DTT-dependent redox cycling H2O2, phenol red/HRP absorbance; 100% = 100 µM peroxide control, 0% = buffer;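 active = activation of at least 50% relative to the plate's high and low controls in the primary single-dose screen; inactive = activation below 50%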;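 note: compound incubated with DTT at 0.8 mM final as the reducing agent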
Lmaj promast = Leishmania major promastigote growth inhibition, primary screen | inhibition, % at 10 µM | Leishmania major promastigotes, resazurin fluorescence viability | 200,000 tested, 9% active | AID 1063, 2008;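 note: promastigotes grown with compound for 44 hours at 28 °C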
G6PDH counter = L. mesenteroides G6PDH inhibitors, counter-screen for G6PDH-coupled screening assays, biochemical, Leuconostoc mesenteroides enzyme; Purified L. mesenteroides G6PDH, diaphorase/resazurin coupled fluorescence, 45 min; 200,000 tested, 0.12% active; inhibition, % at 5 µM
Diaph inh CS = diaphorase inhibitors and chemical oxidizers, primary screen, counter-screen for diaphorase-coupled primary assays, biochemical, uHTS, resorufin fluorescence; diaphorase resazurin-to-resorufin fluorescence, NADH, 16 min; bacterial (C. kluyveri) enzyme, not human; inhibition, % at 20 µM; 190,000 tested, 0.69% active; AID 1217, 2008;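 active = primary screen inhibition at 20 µM above a set limit, cut at about 50% in these data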
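Assay system: diaphorase enzyme from Clostridium kluyveri. Quantity: enzyme working solution with 0.14 U/mL diaphorase. Schedule: reaction incubation of 16 min at room temperature. Technique: resorufin fluorescence, excitation 544 nm, emission 590 nm. Controls: No-NADH positive control and DMSO neutral control.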
Diaph act CS = compounds boosting diaphorase resazurin reduction – biochemical, uHTS, resorufin fluorescence, counter-screen for diaphorase-coupled primary assays, primary screen; 190,000 tested, 0.005% active; AID 1229, 2008; Diaphorase/resazurin coupled assay, 16 min; stronger effect = higher value; 1 = vehicle wells, 0 = NADH-free wells; activation factor at 20 µM;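 active = diaphorase activity raised at least twofold by the compound at 20 µM; inactive = activation factor below 2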
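Assay system: Purified diaphorase enzyme from Clostridium kluyveri | Amount: Enzyme 0.07 U/mL final | Dosing: Compound 20 µM once, DMSO 1% | Timing: 16 min reaction at room temperature | Detection: Fluorescence, excitation 544 nm and emission 590 nm | Evaluation: Higher resorufin formation from activation or reduction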
Of the large screens only hits and unclear results are named; the others gave an inactive call. Cut-off read from the data, not from the text of the source, unless noted: active = inhibition above about 50%; inactive = the rest.

O=C(Cn1cnc([N+](=O)[O-])c1)Nc1ccccc1C(F)(F)F	none (no result: DTT redox prof, Lmaj promast, G6PDH counter, Diaph inh CS, Diaph act CS)
CC(C)=CC(=O)Nc1ccc(Br)cc1	none
Fc1ccccc1/C=N/Nc1ncnc2nc[nH]c12	Lmaj promast 52.0
CCc1ccc(N=c2c([N+](=O)[O-])nn(-c3ccccc3)n2O)cc1	Lmaj promast 88
O=C(NCc1cccnc1)C(=O)NCC(c1ccco1)N1CCN(c2ccccc2)CC1 (stereo not given)	Lmaj promast 52.4
O=[N+]([O-])c1cc(C(F)(F)F)ccc1NCCCN1CCOCC1	Lmaj promast 88
Cc1ccc(-n2cc(-c3ccccc3)c3c(NN4CCOCC4)ncnc32)cc1	Lmaj promast 81
Cc1ccc(N2CCN(S(=O)(=O)N3CCCCC3)CC2)cc1Cl	Lmaj promast 76
CCN(CC)S(=O)(=O)c1cccc(C(=O)Nc2cc3oc4ccccc4c3cc2OC)c1	Lmaj promast 80
CCCSc1ccc(-c2nn(-c3ccccc3)cc2/C=C(/C#N)C(=O)NCCCOC)cc1	Lmaj promast 86
S=C(NCCN1CCOCC1)Nc1cccc2ccccc12	Lmaj promast 66.6
c1ccc(-n2cnnc2SCc2cn3ccsc3n2)cc1	none
CCN(CC)CCCN1C(=O)CSC1c1ccc([N+](=O)[O-])cc1 (stereo not given)	Lmaj promast 76
CN(CC(=O)N1CCCc2c1c(=O)oc1ccc(O)cc21)Cc1ccccc1	none
CC(C)c1ccc(NC(=O)c2sccc2-n2cccc2)cc1	none
Cc1[nH]nc2c1C(c1ccc3c(c1)OCO3)C(C#N)=C(N)O2 (stereo not given)	none
CCCNCC(O)COc1ccccc1C(=O)CCc1ccccc1 (stereo not given)	none
COCCn1nnnc1C(c1cc2cc(OC)ccc2[nH]c1=O)N1CCC(Cc2ccccc2)CC1 (stereo not given)	Lmaj promast 50
O=C(COC(=O)C1CCC1)Nc1ccc(Oc2ccccc2)cc1	Lmaj promast 67
Cc1ccc2nc3c(c(Nc4ccc5c(c4)OCCO5)c2c1)CCC3	Lmaj promast 98.4
COCCCn1c(SCc2cccc(C(F)(F)F)c2)nc2cc(OC)c(OC)cc2c1=N	none
N#Cc1ccc(-c2ccc(OCC(O)CN3CCOCC3)cc2)cc1 (stereo not given)	Lmaj promast 84.3
c1ccc(-c2cc(N3CCCCCC3)n[nH]2)cc1	Diaph inh CS 59.1
O=C(NCc1cccc2ccsc12)c1cccs1	none (no result: DTT redox prof, Lmaj promast, G6PDH counter, Diaph inh CS, Diaph act CS)
Cc1ccc(-n2c(N)c(S(=O)(=O)c3ccccc3)c3nc4ccccc4nc32)cc1	Lmaj promast 57.2
COc1cccc(C(c2nnnn2C(C)(C)C)N2CCN(C3CCCCC3)CC2)c1OC (stereo not given)	none
O=c1c2[nH]c3ccccc3c2ncn1CCC1=CCCCC1	none
COc1ccc(C)cc1NC(=O)CCc1ccc(S(=O)(=O)N2CCOCC2)cc1	none (no result: DTT redox prof, Lmaj promast, G6PDH counter, Diaph inh CS, Diaph act CS)
COc1cc(NC(C)CCCNC(C)C)c2ncccc2c1OC (stereo not given)	none (no result: DTT redox prof, Lmaj promast, G6PDH counter, Diaph inh CS, Diaph act CS)
C=CCN1C=C/C(=C\C=C(C#N)C#N)c2ccccc21	Lmaj promast 69.8
C=CCNCCCOc1ccc(Cl)cc1C(C)(C)C	Lmaj promast 99.6
CCc1cccc(C)c1NC(=S)NCC1CCN(c2ccc(OC)cc2)C1 (stereo not given)	none
Cc1cc(O)c(/C=N/Nc2ccc(Cl)cc2)c(=O)o1	Lmaj promast 98
CCN(CC)CCOc1c(Br)ccc2c1sc1nc3n(c(=O)c12)CCC3	Lmaj promast 80
CCOc1ccccc1N(C(=O)c1snc(C(N)=O)c1N)C(C(=O)NC1CCCC1)c1ccco1 (stereo not given)	Lmaj promast 76
O=C(c1ccc(F)cc1)N1CCCC(c2ccccc2)C1 (stereo not given)	none
COc1ccc(NC(=O)Nc2ccc3c(c2)C(=O)N([C@H](C)CO)C[C@H](C)[C@@H](CN(C)C(=O)Nc2ccc(OC)cc2)O3)cc1	none (no result: DTT redox prof, Lmaj promast, G6PDH counter, Diaph inh CS, Diaph act CS)
CN1CC2(Cc3c1ccc1ccccc31)C(=O)OC(C)(C)OC2=O	Diaph inh CS 50.7
Cc1cc(N)ccc1N1CCCC1	PfGluPho inh 88, Lmaj promast 58
COc1ccc(F)cc1C(=O)C1CCCN(Cc2cccn2-c2ccccn2)C1 (stereo not given)	Lmaj promast 62.9
Cc1cc(C)c(C(=O)COC(=O)c2cccc(S(=O)(=O)N3CCOCC3)c2)cc1C	none (no result: DTT redox prof, Lmaj promast, G6PDH counter, Diaph inh CS, Diaph act CS)
Cc1ccc(C(=O)NC(=S)NNC(=O)CCN2CCOCC2)cc1	Diaph inh CS 67
CC1CCCC(NC(=O)CCNC(=O)c2ccccc2Cl)C1C (stereo not given)	none (no result: DTT redox prof, Lmaj promast, G6PDH counter, Diaph inh CS, Diaph act CS)
O=[N+]([O-])c1cccc2ccc(/C=C/c3ccc(F)cc3)nc12	Lmaj promast 57
COc1cccc(CN2CCC(N(CCc3ccccc3)Cc3ccccc3)CC2)c1OC	Lmaj promast 99
O=C(NNc1c2ccccc2nc2ccccc12)c1ccccc1Cl	none (no result: DTT redox prof, Lmaj promast, G6PDH counter, Diaph inh CS, Diaph act CS)
CCCCCCCCCC[n+]1cccc(C(=O)N(CC)CC)c1	Lmaj promast 90
COc1cc2ncc(C(=O)c3ccccc3)c(N3CCN(Cc4ccccc4)CC3)c2cc1OC	none (no result: DTT redox prof, Lmaj promast, G6PDH counter, Diaph inh CS, Diaph act CS)
O=C1C=C(Nc2ccccc2C(=O)O)c2ccccc2C1=O	none (no result: DTT redox prof, Lmaj promast, G6PDH counter, Diaph inh CS, Diaph act CS)
CN(C)CCN(Cc1cccs1)S(=O)(=O)c1csc(C(N)=O)c1	none (no result: DTT redox prof, Lmaj promast, G6PDH counter, Diaph inh CS, Diaph act CS)
CCOC(=O)c1ccccc1NC(=O)CSc1ccc(-c2ccccn2)nn1	none (no result: DTT redox prof, Lmaj promast, G6PDH counter, Diaph inh CS, Diaph act CS)
C(=C\c1ccccc1)/C=N/Nc1nc2ccccc2[nH]1	none
C=CCn1c(-c2ccc(OC)cc2)csc1=Nc1c(C)n(C)n(-c2ccccc2)c1=O	Lmaj promast 93
O=C(c1ccc(F)cc1)N1CCN(C2CCC(c3ccccc3)CC2)CC1 (stereo not given)	Lmaj promast 92
COc1cc2c(cc1NC(=O)COc1ccccc1OC)oc1ccccc12	none
